Screening results from PubChem BioAssay.
T cruzi growth – inhibitors of T. cruzi proliferation; T. cruzi beta-gal in NIH3T3, GalScreen luminescence, 90 h; 77,000 compounds, 5.9% hits; inhibition, % at 8.34 µM;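 active means mean inhibition above about 93%, with at least 55% of replicates each passing it, limit read from the data, passing the limit was not always enough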
Pf Dd2 growth – inhibitors of Plasmodium falciparum Dd2 growth; P. falciparum Dd2 growth, SYBR Green, 72 h; active compounds read low; activity change, % at 10 µM; 94,000 compounds, 2.3% hits; in the data active means activity change below about -80%
GASC1 inh – blocks human GASC-1 (KDM4C) demethylase activity | 96,000 compounds, 0.15% hits | AID 720574 | inhibition, % at 12.5 µM | GST-KDM4C 2-372, H3K9me3 peptide, LANCE TR-FRET | Q9H3R0;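 active means mean replicate inhibition above about 25%, with at least 55% of replicates also reaching it, limit read from the data, passing the limit was not always enough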
Target sequence (Q9H3R0 2-372 limits assumed): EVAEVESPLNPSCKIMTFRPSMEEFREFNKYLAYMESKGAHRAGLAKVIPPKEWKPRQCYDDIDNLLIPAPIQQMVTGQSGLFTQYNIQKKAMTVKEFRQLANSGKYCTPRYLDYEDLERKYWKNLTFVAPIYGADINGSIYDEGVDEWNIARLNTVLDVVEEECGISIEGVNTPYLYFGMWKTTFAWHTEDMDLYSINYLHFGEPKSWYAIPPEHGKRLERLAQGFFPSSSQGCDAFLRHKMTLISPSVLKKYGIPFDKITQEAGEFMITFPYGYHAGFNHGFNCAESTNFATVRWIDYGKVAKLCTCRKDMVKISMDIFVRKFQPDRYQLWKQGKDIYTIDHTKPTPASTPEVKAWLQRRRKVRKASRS
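System: N-terminal GST-fused human GASC-1 (KDM4C) fragment, residues 2-372; amount: enzyme final amount 10 nM; incubation: reaction 30 min RT, detection step 1 h RT; medium: HEPES buffer, pH 7.5, plus ascorbate; technique: LANCE TR-FRET, Eu antibody, ULight-streptavidin, EDTA, ex 340 nm, em 618/671 nm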
IDH1 mut inh – IDH1 R132H (human) inhibition; 70,000 compounds, 0.18% hits; AID 624101; inhibition, % at 10 µM; O75874; IDH1 R132H reductase, diaphorase/resazurin fluorescence, 60 min; in the data active means inhibition above about 34%
Large screens that a line does not name were inactive; ! = not confirmed by another sample. In the library only some 5.8% were active in any assay of this set; here they are far more common.

COc1cccc(S(=O)(=O)N2CCCCN3[C@H](C2)[C@@H](c2ccc(C#CC(C)C)cc2)[C@@H]3CO)c1	none (no result: IDH1 mut inh)
O=C(CCCCCC(=O)Nc1ccccc1O)N/N=C\c1cc(O)ccc1O	IDH1 mut inh 49.8 (no result: T cruzi growth, Pf Dd2 growth, GASC1 inh)
Cc1cc(C)cc(NC(=O)Nc2ccc3c(c2)C(=O)N(C)[C@H]2CC[C@@H](CC(=O)O)O[C@@H]2CO3)c1	none (no result: IDH1 mut inh)
C[C@@H]1CN([C@H](C)CO)C(=O)c2c(c3ccccc3n2C)-c2ccccc2CO[C@@H]1CN(C)S(=O)(=O)c1cn(C)cn1	none (no result: IDH1 mut inh)
Cc1noc(C)c1S(=O)(=O)N(C)C[C@H]1OCCCC[C@@H](C)Oc2ccc(NC(=O)Nc3ccc4c(c3)OCO4)cc2C(=O)N([C@@H](C)CO)C[C@@H]1C	Pf Dd2 growth -86.1
COc1cccc(S(=O)(=O)Nc2ccc3c(c2)[C@H]2C[C@@H](CC(=O)O)O[C@H](CO)[C@H]2O3)c1	GASC1 inh 38, IDH1 mut inh 72
CN(C)c1ccc2c(c1)[C@H]1C[C@H](CC(=O)NCc3ccccc3)O[C@H](CO)[C@H]1O2	GASC1 inh 44
C[C@H]1CN([C@@H](C)CO)S(=O)(=O)c2ccc(C#CC(C)(C)O)cc2O[C@H]1CN(C)Cc1ccccc1	none (no result: GASC1 inh, IDH1 mut inh)
C[C@H](CO)N1C[C@H](C)[C@H](CN(C)C(=O)Nc2ccc(F)cc2)Oc2ncc(Br)cc2C1=O	IDH1 mut inh 33.7!
COc1ccc(S(=O)(=O)Nc2ccc3c(c2)CC(=O)N([C@H](C)CO)C[C@H](C)[C@@H](CN(C)S(=O)(=O)c2ccc(F)cc2)O3)cc1	GASC1 inh 27
O=S(=O)(c1ccccc1)N1CCCCN2[C@H](CO)[C@@H](c3ccc(-c4cncnc4)cc3)[C@@H]2C1	none (no result: IDH1 mut inh)
N#C[C@@H]1[C@H](c2ccccc2-c2ccc(F)cc2)[C@H](CO)N1C(=O)NC1CCCC1	Pf Dd2 growth -92 (no result: T cruzi growth, IDH1 mut inh)
C[C@@H]1CCCCO[C@@H](CN(C)CC2CCCCC2)[C@H](C)CN([C@H](C)CO)C(=O)c2cc(NC(=O)Nc3ccccc3)ccc2O1	Pf Dd2 growth -83.9
C/C=C/c1ccc2c(c1)O[C@@H](CN(C)C(=O)CN(C)C)[C@@H](C)CN([C@H](C)CO)S2(=O)=O	none
CCCNC(=O)C[C@H]1C[C@H]2c3cc(NC(=O)Nc4ccc(OC)cc4)ccc3O[C@H]2[C@H](CO)O1	none
C[C@@H]1CN([C@H](C)CO)C(=O)c2cc(NC(=O)Nc3ccccc3)ccc2O[C@@H](C)CCCCO[C@H]1CN(C)S(=O)(=O)c1ccc(Cl)cc1	Pf Dd2 growth -81.3
C[C@H]1CN([C@@H](C)CO)C(=O)c2cccc(NC(=O)c3cnccn3)c2O[C@@H]1CN(C)CC1CCCCC1	none (no result: IDH1 mut inh)
COc1ccc2c3c([nH]c2c1)[C@@H](CO)N(C(=O)c1ccc(F)cc1)CC31CCN(C(=O)Nc2cccc(F)c2)CC1	none (no result: T cruzi growth, IDH1 mut inh)
O=C(C[C@@H]1C[C@H]2c3cc(NC(=O)NC4CCCCC4)ccc3O[C@H]2[C@H](CO)O1)NCc1ccccn1	GASC1 inh 88, IDH1 mut inh 102 (no result: T cruzi growth)
COc1ccc2c3c(n(C)c2c1)[C@H](CO)N(C(=O)Nc1ccc(F)cc1)CC31CCN(Cc2cccnc2)CC1	Pf Dd2 growth -90.4 (no result: T cruzi growth, IDH1 mut inh)
Cc1noc(C)c1NC(=O)Nc1ccc2c(c1)C(=O)N([C@H](C)CO)C[C@H](C)[C@H](CN(C)C(=O)NC(C)C)O2	none
COc1ccc(Cl)cc1-n1c(Cn2ncc3ccccc3c2=O)n[nH]c1=S	none (no result: T cruzi growth, Pf Dd2 growth, GASC1 inh)
COc1ccc2c3c(n(C)c2c1)[C@H](CO)N(Cc1ccc(Cl)cc1)CC31CCN(CC2CC2)CC1	Pf Dd2 growth -88 (no result: T cruzi growth, IDH1 mut inh)
C[C@H](NC(=O)C[C@@H]1C[C@H]2c3cc(NC(=O)NC4CCCCC4)ccc3O[C@H]2[C@@H](CO)O1)c1ccccc1	GASC1 inh 32
COc1cccc(NC(=O)N(C)C[C@H]2OCc3ccccc3-c3c(n(C)c4ccccc34)C(=O)N([C@@H](C)CO)C[C@@H]2C)c1	Pf Dd2 growth -85 (no result: IDH1 mut inh)
O=C(C[C@H]1C[C@H]2c3cc(NC(=O)c4ccc5c(c4)OCO5)ccc3O[C@H]2[C@H](CO)O1)NCc1ccccn1	none
O=C(C[C@H]1C=C[C@H](NC(=O)Cc2ccccn2)[C@H](CO)O1)NCCc1ccccc1	Pf Dd2 growth -92.4 (no result: T cruzi growth, IDH1 mut inh)
C[C@H](CO)N1C[C@H](C)[C@@H](CN(C)S(=O)(=O)c2ccccc2)Oc2ccc(NC(=O)Cc3cn(C)c4ccccc34)cc2C1=O	Pf Dd2 growth -87 (no result: GASC1 inh)
C[C@H]1CN([C@@H](C)CO)S(=O)(=O)c2ccc(C#Cc3ccccc3F)cc2O[C@H]1CN(C)C(=O)Cc1ccncc1	none (no result: T cruzi growth, IDH1 mut inh)
COc1cccc(S(=O)(=O)Nc2ccc3c(c2)[C@@H]2C[C@H](CC(=O)NCc4ccc(Cl)cc4)O[C@@H](CO)[C@@H]2O3)c1	Pf Dd2 growth -82
CN(C)CC(=O)Nc1ccc2c(c1)[C@@H]1C[C@H](CC(=O)NCc3cccc(F)c3)O[C@@H](CO)[C@@H]1O2	none
C[C@@H]1CN([C@@H](C)CO)C(=O)c2cc(NC(=O)NC3CCCCC3)ccc2O[C@@H](C)CCCCO[C@@H]1CN(C)C(=O)Nc1ccccc1	none (no result: IDH1 mut inh)
COc1ccccc1-c1ccc([C@@H]2[C@@H](C#N)N(C(=O)C3CCC3)[C@H]2CO)cc1	none (no result: IDH1 mut inh)
Cc1ccc(-c2ccc([C@H]3[C@H](CO)N4CCCCN(S(=O)(=O)c5cccc(C)c5)C[C@@H]34)cc2)cc1	none (no result: GASC1 inh, IDH1 mut inh)
C[C@@H]1CN([C@H](C)CO)C(=O)c2cc(NC(=O)Cc3cn(C)c4ccccc34)ccc2O[C@H]1CN(C)S(=O)(=O)c1ccccc1	none
COc1ccc2c3c(n(C)c2c1)[C@@H](CO)N(C(=O)Nc1ccc(F)cc1)CC31CCN(Cc2cccnc2)CC1	Pf Dd2 growth -89.0 (no result: T cruzi growth, IDH1 mut inh)
COc1ccc(NC(=O)Nc2ccc3c(c2)C(=O)N([C@H](C)CO)C[C@@H](C)[C@H](CN(C)C(=O)Nc2cccc4ccccc24)O3)cc1	none
N#C[C@@H]1[C@H](c2ccc(C3=CCCCC3)cc2)[C@@H](CO)N1C(=O)NC1CCCC1	Pf Dd2 growth -83 (no result: T cruzi growth, IDH1 mut inh)
CCCc1cn(CC[C@H]2CC[C@H](NS(=O)(=O)c3ccc(-c4ccccc4)cc3)[C@@H](CO)O2)nn1	Pf Dd2 growth -89
Cc1ccc(S(=O)(=O)N(C)C[C@@H]2OCCCC[C@H](C)Oc3ccc(NC(=O)Nc4ccccc4)cc3C(=O)N([C@H](C)CO)C[C@H]2C)cc1	Pf Dd2 growth -89.9 (no result: IDH1 mut inh)
C/C=C(/C)C(=O)O[C@H]1C[C@@](C)(O)C(=O)[C@@H](OC(=O)/C(C)=C\C)[C@@]2(C)CC[C@@](O)(C(C)C)[C@H]12	none (no result: T cruzi growth, Pf Dd2 growth, GASC1 inh)
CCC(=O)N1C[C@@H](C)[C@H](OC)CN(C)C(=O)c2ccc(NC(=O)c3ccc(F)cc3)cc2OC[C@H]1C	none
O=C(C[C@H]1CC[C@@H]2[C@H](COC[C@H](O)CN2C(=O)Nc2ccc(Cl)c(Cl)c2)O1)NCc1ccc(F)cc1	none (no result: IDH1 mut inh)
COc1ccc(S(=O)(=O)Nc2ccc3c(c2)CC(=O)N([C@H](C)CO)C[C@H](C)[C@H](CN(C)S(=O)(=O)c2ccc(C)cc2)O3)cc1	Pf Dd2 growth -86
C[C@@H]1CN([C@H](C)CO)C(=O)c2cc(NC(=O)NC3CCCCC3)ccc2O[C@@H](C)CCCCO[C@H]1CN(C)S(=O)(=O)c1ccc(Cl)cc1	none (no result: Pf Dd2 growth, IDH1 mut inh)
